Test results reported in ChEMBL document CHEMBL1255185, “Substituted 4-amino-1H-pyrazolo[3,4-d]pyrimidines as multi-targeted inhibitors of insulin-like growth factor-1 receptor (IGF1R) and members of ErbB-family receptor kinases” (Bioorg Med Chem Lett, 2010).
Calls of active or inactive are those of the source. The rule behind the calls is not given here.

Legend:
[1] = Tmax in po dosed rat; format: ADME, organism-based; conditions: in vivo
Summary of the method: (§1)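 Rat oral PK used a 5 mg/kg dose. AUC is normalized to dose (per mg/kg), and F is oral bioavailability.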

[2] = Tmax in po dosed C57BL/6 mouse; format: ADME, organism-based; conditions: in vivo
Summary of the method: (§2)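 Mouse oral PK used a 10 mg/kg dose. AUC is normalized to dose (per mg/kg), and F is oral bioavailability.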

[3] = Cmax in rat at 5 mg/kg, po; format: ADME, organism-based; parameters: dose 5 mg/kg, route oral; conditions: in vivo; summary of the method: as §1
Mus musculus [4] = assay: Dose normalized AUC in po dosed C57BL/6 mouse; format: ADME, organism-based; conditions: in vivo; summary of the method: as §2
[5] = molecular target: Epidermal growth factor receptor (Homo sapiens, UniProt P00533); assay: Inhibition of EGFR phosphorylation in human MIAPaCa cells by ELISA; format: cell-based
[6] = molecular target: T1, Receptor tyrosine-protein kinase erbB-2 (Homo sapiens, UniProt P04626); assay: Inhibition of ErbB2
[7] = molecular target: T2, Insulin-like growth factor 1 receptor (Homo sapiens, UniProt P08069); assay: Inhibition of IGF1R phosphorylation in human MIAPaCa cells by ELISA; format: cell-based
Summary of the method: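 Cellular IGF1R phosphorylation was read out in ELISA format in MiaPaCa human pancreatic carcinoma cells, which express both IGF1R and EGFR.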

[8] = Oral bioavailability in rat at 5 mg/kg; format: ADME, organism-based; conditions: in vivo; summary of the method: as §1
[9] = Cmax in C57BL/6 mouse at 10 mg/kg, po; format: ADME, organism-based; parameters: dose 10 mg/kg, route oral; conditions: in vivo; summary of the method: as §2
[10] = Clearance in iv dosed rat; format: ADME, organism-based; conditions: in vivo
[11] = Half life in iv dosed rat; format: ADME, organism-based; conditions: in vivo
[12] = molecular target: T1, Receptor tyrosine-protein kinase erbB-2; assay: Inhibition of ERBb2 phosphorylation in human BT474 cells by ELISA; format: cell-based, BT-474
Summary of the method: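 ErbB2 phosphorylation was read out in ELISA format in BT474 human breast tumour cells, which highly express ErbB2.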

[13] = Half life in iv dosed C57BL/6 mouse; format: ADME, organism-based; conditions: in vivo
Rattus norvegicus [14] = assay: Dose normalized AUC in po dosed rat; format: ADME, organism-based; conditions: in vivo; summary of the method: as §1
Mus musculus [15] = assay: Dose normalized AUC in iv dosed C57BL/6 mouse; format: ADME, organism-based; conditions: in vivo
Summary of the method: (§3)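 Intravenous PK: AUC is normalized to dose and expressed per mg/kg.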

[16] = Oral bioavailability in C57BL/6 mouse at 10 mg/kg; format: ADME, organism-based; conditions: in vivo; summary of the method: as §2
Mus musculus [17] = assay: Inhibition of IGF1R phosphorylation in C57BL/6 mouse at 30 mg/kg, iv by Western blotting; format: functional
Summary of the method: (§4)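 Female C57BL/6 mice were dosed iv with compound or vehicle; doses of 3, 10, 30 and 60 mg/kg were used. After 1 h, IGF-1 was given iv at 0.5 mg/kg, and mice were sacrificed 10 min later. Lung tissue was homogenized, and p-IGF1R and p-Akt were analyzed by Western blot. Drug levels in plasma and tissues were measured.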

[18] = molecular target: T2, Insulin-like growth factor 1 receptor; assay: Inhibition of IGF1R
[19] = Clearance in iv dosed C57BL/6 mouse; format: ADME, organism-based; conditions: in vivo
Rattus norvegicus [20] = assay: Dose normalized AUC in iv dosed rat; format: ADME, organism-based; conditions: in vivo; summary of the method: as §3
Mus musculus [21] = assay: Inhibition of AKT phosphorylation in C57BL/6 mouse at 30 mg/kg, iv by Western blotting; format: functional, organism-based; parameters: dose 30 mg/kg; summary of the method: as §4
[22] = molecular target: Epidermal growth factor receptor (Homo sapiens, UniProt P04626+P00533+Q15303+P21860); assay: Inhibition of EGFR L858 mutant; format: protein assay
Summary of the method: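 Kinase inhibition was measured in a homogeneous time-resolved fluorescence assay. The EGFR enzyme construct carries the L858R activating mutation.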

T1 sequence (P04626 whole entry): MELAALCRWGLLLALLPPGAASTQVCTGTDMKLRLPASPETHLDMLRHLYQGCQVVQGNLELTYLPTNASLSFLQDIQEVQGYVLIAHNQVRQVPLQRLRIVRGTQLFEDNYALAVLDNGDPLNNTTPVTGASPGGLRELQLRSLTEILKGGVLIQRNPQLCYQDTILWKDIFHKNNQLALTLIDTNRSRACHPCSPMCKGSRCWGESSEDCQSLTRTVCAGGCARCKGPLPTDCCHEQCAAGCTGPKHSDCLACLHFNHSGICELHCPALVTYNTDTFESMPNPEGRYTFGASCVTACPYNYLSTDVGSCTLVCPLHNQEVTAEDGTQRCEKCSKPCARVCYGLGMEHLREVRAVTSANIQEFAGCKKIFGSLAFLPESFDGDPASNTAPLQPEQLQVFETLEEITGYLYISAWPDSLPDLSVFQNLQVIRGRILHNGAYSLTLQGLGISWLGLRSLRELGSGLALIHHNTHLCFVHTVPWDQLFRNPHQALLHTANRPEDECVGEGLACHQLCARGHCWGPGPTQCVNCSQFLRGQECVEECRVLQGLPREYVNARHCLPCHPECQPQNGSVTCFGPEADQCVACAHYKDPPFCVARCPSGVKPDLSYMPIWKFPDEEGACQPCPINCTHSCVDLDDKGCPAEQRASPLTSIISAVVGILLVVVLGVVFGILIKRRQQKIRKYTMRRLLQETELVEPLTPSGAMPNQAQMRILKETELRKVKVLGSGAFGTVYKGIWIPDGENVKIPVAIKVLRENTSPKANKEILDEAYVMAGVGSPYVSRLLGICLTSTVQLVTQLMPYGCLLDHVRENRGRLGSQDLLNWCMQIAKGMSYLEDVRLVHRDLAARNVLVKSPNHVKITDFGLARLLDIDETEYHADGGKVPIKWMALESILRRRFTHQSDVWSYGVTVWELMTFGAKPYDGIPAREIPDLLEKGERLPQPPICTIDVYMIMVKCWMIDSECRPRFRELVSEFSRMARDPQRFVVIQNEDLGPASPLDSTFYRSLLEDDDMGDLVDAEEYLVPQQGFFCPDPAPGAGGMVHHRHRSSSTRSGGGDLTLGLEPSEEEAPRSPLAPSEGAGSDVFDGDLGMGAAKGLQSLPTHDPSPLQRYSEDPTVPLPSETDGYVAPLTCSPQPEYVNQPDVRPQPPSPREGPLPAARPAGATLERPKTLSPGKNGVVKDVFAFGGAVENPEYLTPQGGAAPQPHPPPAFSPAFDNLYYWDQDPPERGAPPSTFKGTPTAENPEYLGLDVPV
Epidermal growth factor receptor (Homo sapiens, UniProt P00533), sequence (P00533 whole entry): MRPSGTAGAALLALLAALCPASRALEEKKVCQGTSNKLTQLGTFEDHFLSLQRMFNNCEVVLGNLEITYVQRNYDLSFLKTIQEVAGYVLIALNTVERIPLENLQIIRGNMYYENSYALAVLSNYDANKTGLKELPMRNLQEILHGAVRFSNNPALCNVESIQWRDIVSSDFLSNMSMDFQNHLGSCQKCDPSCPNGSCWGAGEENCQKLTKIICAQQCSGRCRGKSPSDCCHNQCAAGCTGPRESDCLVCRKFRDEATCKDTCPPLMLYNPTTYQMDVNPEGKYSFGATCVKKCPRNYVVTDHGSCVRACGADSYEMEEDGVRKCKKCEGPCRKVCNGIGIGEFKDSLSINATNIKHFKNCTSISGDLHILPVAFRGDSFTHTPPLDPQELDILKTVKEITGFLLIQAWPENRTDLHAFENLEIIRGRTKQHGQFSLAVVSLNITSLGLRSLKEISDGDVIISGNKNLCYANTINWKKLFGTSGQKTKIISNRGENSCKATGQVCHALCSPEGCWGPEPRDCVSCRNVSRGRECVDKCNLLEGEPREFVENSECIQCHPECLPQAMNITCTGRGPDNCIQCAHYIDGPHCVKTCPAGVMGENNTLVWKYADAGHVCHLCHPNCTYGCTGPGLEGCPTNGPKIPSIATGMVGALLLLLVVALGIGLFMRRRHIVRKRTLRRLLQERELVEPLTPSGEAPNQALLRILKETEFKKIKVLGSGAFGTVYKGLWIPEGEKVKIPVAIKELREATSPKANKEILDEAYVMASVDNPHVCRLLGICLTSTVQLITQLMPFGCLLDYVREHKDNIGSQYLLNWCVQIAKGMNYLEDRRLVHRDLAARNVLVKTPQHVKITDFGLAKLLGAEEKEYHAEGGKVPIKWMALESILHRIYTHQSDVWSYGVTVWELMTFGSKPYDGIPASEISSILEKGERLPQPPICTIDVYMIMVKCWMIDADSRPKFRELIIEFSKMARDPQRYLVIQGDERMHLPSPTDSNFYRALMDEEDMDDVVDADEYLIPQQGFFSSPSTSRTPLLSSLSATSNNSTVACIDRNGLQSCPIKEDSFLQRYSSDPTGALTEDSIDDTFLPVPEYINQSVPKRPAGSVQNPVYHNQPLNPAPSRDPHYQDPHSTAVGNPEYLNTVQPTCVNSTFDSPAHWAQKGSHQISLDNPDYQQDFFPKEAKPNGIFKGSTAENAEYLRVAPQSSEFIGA
T2 sequence (P08069 31-736 limits assumed): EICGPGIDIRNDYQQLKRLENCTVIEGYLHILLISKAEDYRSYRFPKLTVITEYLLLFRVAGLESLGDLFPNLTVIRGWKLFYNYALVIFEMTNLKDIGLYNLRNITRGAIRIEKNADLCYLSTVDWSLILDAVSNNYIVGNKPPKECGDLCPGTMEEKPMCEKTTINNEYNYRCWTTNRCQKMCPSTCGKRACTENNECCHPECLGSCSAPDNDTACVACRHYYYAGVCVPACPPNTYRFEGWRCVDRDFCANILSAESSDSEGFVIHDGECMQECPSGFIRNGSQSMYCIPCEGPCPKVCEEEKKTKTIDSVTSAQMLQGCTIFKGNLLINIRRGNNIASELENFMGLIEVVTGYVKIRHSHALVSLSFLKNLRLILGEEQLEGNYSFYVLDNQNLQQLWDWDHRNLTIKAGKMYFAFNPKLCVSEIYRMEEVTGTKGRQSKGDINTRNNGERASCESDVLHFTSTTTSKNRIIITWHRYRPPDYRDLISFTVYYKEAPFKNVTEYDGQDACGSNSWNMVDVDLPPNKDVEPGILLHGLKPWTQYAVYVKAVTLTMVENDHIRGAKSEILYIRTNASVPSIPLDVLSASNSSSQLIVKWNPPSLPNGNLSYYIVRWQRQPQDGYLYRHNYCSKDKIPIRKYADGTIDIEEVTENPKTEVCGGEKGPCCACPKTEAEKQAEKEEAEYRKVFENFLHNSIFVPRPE
T2 sequence (P08069 741-1367 limits assumed): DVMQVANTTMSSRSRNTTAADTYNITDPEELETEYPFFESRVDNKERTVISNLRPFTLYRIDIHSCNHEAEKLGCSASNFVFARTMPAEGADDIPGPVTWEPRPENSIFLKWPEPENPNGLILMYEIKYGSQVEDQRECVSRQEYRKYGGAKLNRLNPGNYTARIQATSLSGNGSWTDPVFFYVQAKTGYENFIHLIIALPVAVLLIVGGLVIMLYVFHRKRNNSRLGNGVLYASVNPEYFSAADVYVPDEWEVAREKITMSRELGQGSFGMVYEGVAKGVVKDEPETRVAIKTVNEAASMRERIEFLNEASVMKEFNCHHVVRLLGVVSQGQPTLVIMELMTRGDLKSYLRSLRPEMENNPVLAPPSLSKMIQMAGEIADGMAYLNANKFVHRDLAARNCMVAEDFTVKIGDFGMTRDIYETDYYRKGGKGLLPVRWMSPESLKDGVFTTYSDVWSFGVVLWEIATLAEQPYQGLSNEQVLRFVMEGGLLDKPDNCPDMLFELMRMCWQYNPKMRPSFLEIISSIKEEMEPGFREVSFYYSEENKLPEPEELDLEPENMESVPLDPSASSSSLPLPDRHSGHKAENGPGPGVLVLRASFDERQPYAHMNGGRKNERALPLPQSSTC

SMILES	IC50 [6]	IC50 [18]	IC50 [22]	other results
Cc1cc(Br)c2oc(Nc3ccc(-c4cn([C@H]5CC[C@@H](N6CCN(C)CC6)CC5)c5ncnc(N)c45)cc3F)nc2c1	> 62500 nM	94 nM	1450 nM	
CN1CCN([C@H]2CC[C@@H](n3nc(-c4ccc(Nc5nc6cccc(Cl)c6o5)c(F)c4)c4c(N)ncnc43)CC2)CC1	1350 nM	72 nM	852 nM	
Cc1cc(C)c2oc(Nc3ccc(-c4nn([C@H]5CC[C@@H](N6CCN(C)CC6)CC5)c5ncnc(N)c45)cc3F)nc2c1	4030 nM	160 nM	2270 nM	
CN1CCN([C@H]2CC[C@H](n3nc(-c4ccc(Nc5nc6cccc(Cl)c6o5)c(F)c4)c4c(N)ncnc43)CC2)CC1	16 nM	7.5 nM	37 nM	EC50 [5]: > 1000 nM; IC50 [5]: 2880 nM; IC50 [7]: 87 nM; IC50 [12]: 362 nM
CN1CCN([C@H]2CC[C@H](n3nc(-c4ccc(Nc5nc6cccc(Cl)c6o5)cc4Cl)c4c(N)ncnc43)CC2)CC1	15.4 nM	4.1 nM		
CN1CCN([C@H]2C[C@@H](c3nc(-c4ccc5ccc(-c6ccccc6)nc5c4)c4c(N)nccn43)C2)CC1				IC50 [5]: > 30000 nM; IC50 [7]: 65 nM; IC50 [12]: > 30000 nM
CN1CCN([C@H]2CC[C@H](n3nc(-c4ccc(Nc5nc6cccc(Cl)c6o5)c(Cl)c4)c4c(N)ncnc43)CC2)CC1	29 nM	49 nM	63 nM	
COCCCN1CCC(N2CCC(n3nc(-c4ccc(Nc5nc6cccc(Cl)c6o5)cc4)c4c(N)ncnc43)CC2)CC1	13.8 nM	283 nM	264 nM	
CC(C)N1CCC(N2CCC(n3nc(-c4ccc(Nc5nc6cccc(Cl)c6o5)cc4)c4c(N)ncnc43)CC2)CC1	15.1 nM	115 nM	97 nM	
Cc1cc(-c2nn([C@H]3CC[C@H](N4CCN(C)CC4)CC3)c3ncnc(N)c23)ccc1Nc1nc2cccc(Cl)c2o1		196 nM	156 nM	
Cc1cc(Nc2nc3cccc(Cl)c3o2)ccc1-c1nn([C@H]2CC[C@H](N3CCN(C)CC3)CC2)c2ncnc(N)c12	478 nM	22 nM	530 nM	

Continued, in another order:

IC50 [6]	IC50 [18]	IC50 [22]	SMILES	other results
7.5 nM	12.5 nM	31.5 nM	CN1CCN([C@H]2CC[C@H](n3nc(-c4ccc(Nc5nc6cccc(Cl)c6o5)cc4)c4c(N)ncnc43)CC2)CC1	Tmax [1]: 8 h; Tmax [2]: 3 h; Cmax [3]: 160 nM; AUC (Mus musculus [4]): 190 ng·h/mL; EC50 [5]: > 1000 nM; IC50 [5]: 2300 nM; IC50 [7]: 207 nM; bioavailability [8]: 30%; Cmax [9]: 170 nM; clearance [10]: 15.2 mL/min/kg; half-life [11]: 8.4 h; IC50 [12]: 340 nM; half-life [13]: 2.4 h; AUC (Rattus norvegicus [14]): 380 ng·h/mL; AUC (Mus musculus [15]): 940 ng·h/mL; bioavailability [16]: 20%; inhibition in vivo at 30 mg/kg (Mus musculus [17]): 50%; clearance [19]: 31.8 mL/min/kg; AUC (Rattus norvegicus [20]): 1260 ng·h/mL; inhibition (Mus musculus [21]): Active
200 nM	77 nM	393 nM	CN1CCN([C@H]2CC[C@@H](n3nc(-c4ccc(Nc5nc6cccc(Cl)c6o5)cc4)c4c(N)ncnc43)CC2)CC1	
	179 nM	3590 nM	COC(=O)c1cccc2nc(Nc3ccc(-c4nn([C@H]5CC[C@@H](N6CCN(C)CC6)CC5)c5ncnc(N)c45)cc3)oc12	
	810 nM	1660 nM	CN1CCN([C@H]2CC[C@@H](n3nc(-c4ccc(Nc5nc6ccccc6o5)cc4)c4c(N)ncnc43)CC2)CC1	
21.5 nM	72.4 nM	108 nM	COCCCN1CCN([C@H]2CC[C@H](n3nc(-c4ccc(Nc5nc6cccc(Cl)c6o5)cc4)c4c(N)ncnc43)CC2)CC1	
21.5 nM	126 nM	1840 nM	CN(C)C(=O)CN1CCN([C@H]2CC[C@H](n3nc(-c4ccc(Nc5nc6cccc(Cl)c6o5)cc4)c4c(N)ncnc43)CC2)CC1	
397 nM	424 nM	874 nM	COCCCN1CCN([C@H]2CC[C@@H](n3nc(-c4ccc(Nc5nc6cccc(Cl)c6o5)cc4)c4c(N)ncnc43)CC2)CC1	
5230 nM	348 nM	1130 nM	Cc1cc(Cl)c2oc(Nc3ccc(-c4nn([C@H]5CC[C@@H](N6CCN(C)CC6)CC5)c5ncnc(N)c45)cc3)nc2c1	
	415 nM	1470 nM	CN1CCN([C@H]2CC[C@@H](n3nc(-c4ccc(Nc5nc6cc(Cl)ccc6o5)c(F)c4)c4c(N)ncnc43)CC2)CC1	
62 nM	174 nM	322 nM	CC(C)N1CCN([C@H]2CC[C@@H](n3nc(-c4ccc(Nc5nc6cccc(Cl)c6o5)cc4)c4c(N)ncnc43)CC2)CC1	
9.8 nM	45.1 nM	53.7 nM	CC(C)N1CCN([C@H]2CC[C@H](n3nc(-c4ccc(Nc5nc6cccc(Cl)c6o5)cc4)c4c(N)ncnc43)CC2)CC1	
14.5 nM	108 nM	99 nM	CN1CCC(N2CCC(n3nc(-c4ccc(Nc5nc6cccc(Cl)c6o5)cc4)c4c(N)ncnc43)CC2)CC1	
	584 nM	639 nM	CN1CCN([C@H]2CC[C@@H](n3nc(-c4ccc(Nc5nc6cc(Cl)cc(Cl)c6o5)cc4)c4c(N)ncnc43)CC2)CC1	
	113 nM	2810 nM	CN1CCN([C@H]2CC[C@@H](n3nc(-c4ccc(Nc5nc6cccc(C#N)c6o5)cc4)c4c(N)ncnc43)CC2)CC1	
334 nM	42 nM	1020 nM	Nc1ncnc2c1c(-c1ccc(Nc3nc4cccc(Cl)c4o3)cc1)nn2[C@H]1CC[C@H](N2CCOCC2)CC1	
